The list is not random: actives were taken first. Their share in the collection is about 4.8%.
SF-1 act: activators of human SF-1, primary screen, cell-based, CHO-K1, Gal4-SF-1 LBD, luciferase luminescence; activation, % at 10 µM; AID 522, 2006; 65,000 tested, 1.9% active; CHO-K1 Gal4-SF-1 LBD luciferase reporter; % increase over DMSO SF-1-specific signal; Steroidogenic factor 1 (Homo sapiens), Q13285;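 active = activation above the mean activation of all tested compounds plus 3 SD, cut at about 50% in these data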
Target sequence (Q13285 whole entry, looked up, the tested form may be a part): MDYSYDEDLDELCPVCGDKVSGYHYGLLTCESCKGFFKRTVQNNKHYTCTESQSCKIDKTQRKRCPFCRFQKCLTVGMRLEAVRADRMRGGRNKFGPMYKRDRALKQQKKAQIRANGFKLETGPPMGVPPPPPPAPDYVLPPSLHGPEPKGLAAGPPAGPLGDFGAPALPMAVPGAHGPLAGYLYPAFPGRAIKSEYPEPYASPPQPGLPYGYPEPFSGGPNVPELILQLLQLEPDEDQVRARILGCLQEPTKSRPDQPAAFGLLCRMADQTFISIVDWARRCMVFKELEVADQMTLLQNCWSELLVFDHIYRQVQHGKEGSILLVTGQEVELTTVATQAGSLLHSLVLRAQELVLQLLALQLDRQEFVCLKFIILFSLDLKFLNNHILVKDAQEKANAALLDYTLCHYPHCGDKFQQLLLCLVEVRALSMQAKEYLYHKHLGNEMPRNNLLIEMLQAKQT
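Assay system: CHO-K1 cells co-transfected with Gal4 DBD–human SF-1 LBD, 5xGal4 luciferase reporter; doses: 10 µM only; incubation: 20 h compound exposure at 37 °C after 1 h cell settling; signal: luciferase light emission; evaluation: percent activation versus DMSO; repeats: one test per compound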
ERb coact inh: inhibitors of ERβ-SRC1 coactivator interaction, primary screen, biochemical, TR-FRET, ERβ LBD, SRC-1 peptide. Estrogen receptor beta (Homo sapiens), Q92731. TR-FRET ER-beta LBD / SRC1-Cy5 peptide binding; receptor agonist-loaded with 1 µM estradiol. inhibition, % at 25.6 µM. 86,000 tested, 1.3% active. AID 633, 2007;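 active = compounds whose percent inhibition of the receptor-coactivator binding signal exceeds about 50% in the single-dose screen, limit read from the data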;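 also: 0% = receptor plus peptide wells without compound and 100% = peptide-only wells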
RORA act: activators of orphan receptor RORA, primary screen, cell-based, luminescence. 65,000 tested, 1.5% active. CHO-K1 Gal4-RORA LBD luciferase reporter; percent increase over mock-subtracted basal signal. activation, % at 10 µM. Nuclear receptor ROR-alpha (Homo sapiens), P35398;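 active = activation above the mean of all tested compounds plus 3 SD, cut at about 49% in these data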;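 also: 0% = DMSO-treated RORA cells and 100% = added signal equal to DMSO minus mock-transfected cells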
ERa SRC1 inh: ERα–SRC-1 coactivator interaction inhibitors, primary screen, biochemical, TR-FRET, ERα LBD, estradiol-bound | Estrogen receptor (Homo sapiens), P03372 | TR-FRET ER-alpha LBD / SRC-1 peptide | inhibition, % at 25.6 µM | 86,000 tested, 1.7% active | AID 629, 2007; in the data active = inhibition above about 50%;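 also: 0% = receptor plus peptide control and 100% = peptide only without receptor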
ERa coact pot: enhancers of ERα–SRC-1 coactivator binding, primary screen, biochemical, TR-FRET, ERα LBD, low estradiol. TR-FRET ERalpha-LBD/SRC-Cy5 coactivator binding, 2 h; 100 = basal binding, no effect. 86,000 tested, 1.3% active. Estrogen receptor (Homo sapiens), P03372. coactivator binding (% of control), % at 25.6 µM; in the data active = activity above about 200%;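 also: binding measured in presence of low estradiol as agonist stimulus; 0% = peptide alone without receptor and 100% = receptor with peptide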
PTK2B oligo ant: antagonists of Pyk2 self-association, primary screen, Q293 cells, FERM NanoBiT luminescence, HTS. active compounds read low. z-score (the deposit names both 25 µM and 10 µM). 99,000 tested, 0.83% active. AID 1347419, 2020;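 active = Z-score of -3 or lower, scaled per plate to the spread of control and sample wells; inactive = z-score above -3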;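 also: negative z-score means lost luminescence so less FERM oligomerization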
Active calls of the source: *; nt = not tested or not shown; [ ] = dose if it differs, or a comment.

SMILES	SF-1 act	ERb coact inh	RORA act	ERa SRC1 inh	ERa coact pot	PTK2B oligo ant
COc1cc(C(=O)N2CCN(c3ccc(C)cc3C)CC2)cc(OC)c1OC	12	-3	64*	-8	91	nt
Cc1cccc(N2CCN(c3nc4ccccc4n4cnnc34)CC2)c1C	3	29	-3	54*	54	nt
O=C(Nc1ccc2nc(-c3ccco3)c(-c3ccco3)nc2c1)N1CCCCCC1	4	nt	-23	nt	nt	nt
CCOC(=O)N1CCC(NC(=O)c2ccc3c(c2)sc2nc(-c4ccccc4)cn23)CC1	22	nt	53*	nt	nt	-0.87
COc1cccc2sc(Nc3nnc(-c4ccc(F)cc4)o3)nc12	nt	25	nt	65*	74	nt
O=C(NCc1ccco1)c1cc2c(s1)CCCCC2	70*	31	7	43	96	2.6
Cc1cc(NC(=O)CSc2nc3ccccc3c(=O)n2Cc2ccc(F)cc2)no1	-19	50*[fluorescence artefact?]	-22	44	232*[fluorescence artefact?]	0.04
Cn1c(N)c(C(=O)CCl)c(=O)n(C)c1=O	nt	-7	nt	-2	109	nt
CN(C)c1cccc(C(=O)OCC(=O)NCc2ccco2)c1	6	8	-8	1	111	0.76
Cc1c(C(=O)NCCc2ccc3c(c2)OCCO3)oc2ccccc12	nt	nt	nt	nt	nt	-0.04
O=C(N/N=C/c1ccc(Br)cc1)c1ccccc1-n1cccc1	nt	-2	nt	9	100	-0.99
O=c1[nH]c2ccc(Br)cc2c(-c2ccccc2)c1CN1CCOCC1	-10	-3	-16	4	89	nt
CC(C)(C)NC(=O)c1ccc2nccnc2c1	3	4	-20	-25	115	1.8
O=C(CSCc1cccc(Cl)c1)N/N=C/c1ccc(OCC(=O)N2CCCCC2)cc1	nt	nt	nt	nt	nt	-3.4*
CCc1nnc(NC(=O)c2ccc(COc3ccc(C)cc3)o2)s1	52*	2	14	3	125	-0.69
Cc1ccc(-c2nn3c(C)nnc3s2)cc1NC(=O)c1ccc(Br)o1	-19	6	-23	3	116	nt
O=C(c1ccccc1F)N1CCN(Cc2cccc(Cl)c2)CC1	-3	4	-2	-6	103	-0.75
Cc1nc2ncnn2c(C)c1CCC(=O)N1CC(C)CC(C)C1 (configuration not stated)	nt	-4	nt	0	114	0.37
O=C(O)CCNS(=O)(=O)c1ccccc1	-6	-3	-8	-13	101	-0.36
Cc1ccc(-n2c(SCC(=O)Nc3nccs3)nc3c(c2=O)SCC3)cc1	-4	14	1	45	194	0.49
Cc1nc2ccc(C(=O)c3ccccc3)cc2[nH]1	57*	1	13	2	87	0.89
Cc1cc(NCCN2CCOCC2)n2ncc(-c3ccccc3)c2n1	91*	-10	66*	-9	99	0.09
COc1ccc(-c2ccc(C#N)c(SCC(=O)Nc3sc4c(c3C#N)CCC4)n2)cc1OC	nt	65*[fluorescence artefact?]	nt	84*[fluorescence artefact?]	150	0.26
O=Cc1cn(-c2ccccc2)nc1-c1ccc2c(c1)OCCO2	nt	4	nt	15	103	-1.2
Cc1ccc(C(=O)NCc2nnc(SCC(=O)Nc3sc4c(c3C#N)CCCC4)n2C)cc1	3	11	6	32	126	0.37
Cc1ccc(NC(C(N)=O)c2c(C)[nH]c(=O)[nH]c2=O)cc1 (configuration not stated)	14	-4	-6	-14	110	1.4
Cc1cccc(OCc2nnc(SCC(=O)Nc3ccc(C)c(C)c3)o2)c1	-5	3	6	-19	230*	0.39
COc1ccc(C(CC(=O)Nc2nccs2)n2cccc2)cc1 (configuration not stated)	55*	-7	48	0	111	0.86

Screening data as filed in PubChem BioAssay.
